Experimental data: ChEMBL document CHEMBL4038343, “Dual MET and SMO Negative Modulators Overcome Resistance to EGFR Inhibitors in Human Nonsmall Cell Lung Cancer” (J Med Chem, 2017)
Active and inactive are the calls of the source. The rule behind the calls is not given here.

How the values were obtained:
[1] = target: Protein smoothened (Homo sapiens, UniProt Q99835, V404M); assay: Displacement of [3H]-cyclopamine from SMO V404M mutant in gefitinib resistant human HCC827 cells by scintillation counting
[2] = test system: Protein smoothened (Homo sapiens), Q99835 [V404M]; assay: Inhibition of SMO V404M mutant in gefitinib resistant human HCC827 cells assessed as decrease in GLI1 activity at 2 uM by GLI1 luciferase reporter assay relative to control
How it was run: (§1)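 HCC827-GR cells seeded serum-free, cotransfected at 50% confluence with GLI1-firefly luciferase reporter plus pRL-TK Renilla (Lipofectamine 2000, triplicate); after 8 h medium switched to compound, with or without 100 nM SAG; about 48 h post-transfection dual-luciferase read; firefly normalized to Renilla as fold over control; three independent experiments.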

[3] = test system: Protein smoothened (Homo sapiens), Q99835 [V404M]; assay: Inhibition of SMO V404M mutant in gefitinib resistant human HCC827 cells assessed as decrease in GLI1 activity at 60 uM by GLI1 luciferase reporter assay relative to control; how it was run: as §1
[4] = test system: Protein smoothened (Homo sapiens), Q99835 [V404M]; assay: Inhibition of SMO V404M mutant in gefitinib resistant human HCC827 cells assessed as decrease in GLI1 activity at 2 to 60 uM in presence of SMO agonist SAG by GLI1 luciferase reporter assay; how it was run: as §1
[5] = test system: Protein smoothened (Homo sapiens), Q99835 [V404M]; assay: Inhibition of SMO V404M mutant in gefitinib resistant human HCC827 cells assessed as decrease in GLI1 activity by GLI1 luciferase reporter assay; how it was run: as §1
[6] = test system: Protein smoothened (Homo sapiens), Q99835 [V404M]; assay: Displacement of [3H]-cyclopamine from SMO V404M mutant in gefitinib resistant human HCC827 cells at 10 uM by scintillation counting
[7] = target: Protein smoothened (Homo sapiens, UniProt Q99835); assay: Displacement of [3H]-cyclopamine from human wild-type SMO receptor expressed in HEK293T cell membranes by liquid scintillation spectrometry; design: species or system HEK-293T
[8] = test system: HCC827; assay: Antiproliferative activity against gefitinib resistant EGFR-mutated human HCC827 cells after 72 hrs by MTT assay; assay type: functional, cell-based; conditions: for IC50: HCC827, 72 h
[9] = test system: HCC827; assay: Induction of apoptosis in gefitinib resistant human HCC827 cells at 0.01 to 1 uM after 72 hrs by annexin V-FITC-propidium iodide staining-based flow cytometry method relative to control; assay type: functional, cell-based
How it was run: (§2)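 HCC827-GR cells treated 72 h, trypsinized, resuspended at 1 × 10^6/mL in binding buffer, stained 30 min at RT in dark with annexin V-FITC and propidium iodide; FACSCalibur flow cytometry (488 nm excitation; 530 nm FITC, 670 nm PI); mean of three wells from a representative experiment.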

[10] = test system: HCC827; assay: Downregulation of SMO expression in gefitinib resistant human HCC827 cells at 0.1 to 0.5 uM after 72 hrs by Western blotting method; assay type: functional, cell-based
How it was run: (§3)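 HCC827-GR cells treated 72 h; lysates in RIPA or Tween-20 buffer, protein equalized by Bradford, Western blotting with antibodies to p-MAPK44/42 (Thr202/Tyr204), MAPK, p-AKT (Ser473), AKT, p-MET (Tyr1234/1235), MET, SMO, GLI1, α-tubulin; ECL detection; triplicate.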

[11] = test system: HCC827; assay: Effect on total MAPK levels in gefitinib resistant human HCC827 cells at 0.1 to 0.5 uM after 72 hrs by Western blotting method; assay type: ADME, cell-based; conditions: hcc827, 72 h; how it was run: as §3
[12] = test system: HCC827; assay: Effect on total AKT levels in gefitinib resistant human HCC827 cells at 0.1 to 0.5 uM after 72 hrs by Western blotting method; assay type: ADME, cell-based; conditions: hcc827, 72 h; how it was run: as §3
[13] = test system: HCC827; assay: Antitumor activity against gefitinib resistant human HCC827 cells xenografted in balb/c athymic nu/nu mouse assessed as decrease in tumor size at 20 mg/kg/day, po; assay type: functional, organism-based
How it was run: (§4)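 Female balb/c nu/nu mice, 4–6 weeks old, given 10^7 HCC827 cells s.c. in 1:1 Matrigel/medium; at 150 mm3 tumors, 3-weekly escalating oral gefitinib (18.7 to 150 mg/kg/day) over 4 months until resistance (>25% regrowth from maximal reduction); then randomized to oral test agent at fixed daily dose; tumor volume (π/6 × larger × smaller²) every other day.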

[14] = test system: HCC827; assay: Antitumor activity against gefitinib resistant human HCC827 cells xenografted in balb/c athymic nu/nu mouse assessed as decrease in tumor size at 20 mg/kg/day, po in presence of gefitinib; assay type: functional, organism-based
How it was run: (§5)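 HCC827 s.c. xenografts (10^7 cells in Matrigel) in female balb/c nu/nu mice made gefitinib-resistant by 3-weekly escalating oral gefitinib (18.7–150 mg/kg/day); gefitinib then continued at its last maximal dose with oral compound at fixed daily dose; tumor volume by calipers (π/6 × larger × smaller²) and body weight on alternate days.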

[15] = test system: HCC827; assay: Antitumor activity against gefitinib resistant human HCC827 cells xenografted in balb/c athymic nu/nu mouse assessed as decrease in tumor size at 20 mg/kg/day, po in presence of gefitinib
[16] = test system: HCC827; assay: Induction of apoptosis in gefitinib resistant human HCC827 cells at 0.1 uM after 72 hrs by annexin V-FITC-propidium iodide staining-based flow cytometry method relative to control; assay type: functional; how it was run: as §2
[17] = test system: HCC827; assay: Induction of apoptosis in gefitinib resistant human HCC827 cells at 0.5 uM after 72 hrs by annexin V-FITC-propidium iodide staining-based flow cytometry method relative to control; assay type: functional; how it was run: as §2
[18] = Plasma concentration in balb/c athymic nu/nu mouse at 20 mg/kg, po measured after 5 hrs; assay type: ADME, organism-based
[19] = test system: HCC827; assay: Antitumor activity against gefitinib resistant human HCC827 cells xenografted in balb/c athymic nu/nu mouse assessed as decrease in tumor size at 15 mg/kg/day, po; assay type: functional, organism-based; how it was run: as §4
[20] = target: Hepatocyte growth factor receptor (Homo sapiens) (UniProt P08581); assay: Inhibition of MET phosphorylation at Tyr1234/1235 in gefitinib resistant human HCC827 cells at 0.05 to 0.1 uM after 72 hrs by Western blotting method; how it was run: as §3
[21] = test system: HCC827; assay: Downregulation of SMO expression in gefitinib resistant human HCC827 cells at 0.05 to 0.1 uM after 72 hrs by Western blotting method; assay type: functional, cell-based; how it was run: as §3
[22] = test system: HCC827; assay: Effect on total MAPK levels in gefitinib resistant human HCC827 cells at 0.05 to 0.1 uM after 72 hrs by Western blotting method; assay type: ADME, cell-based; conditions: hcc827, 72 h; how it was run: as §3
[23] = test system: HCC827; assay: Effect on total AKT levels in gefitinib resistant human HCC827 cells at 0.05 to 0.1 uM after 72 hrs by Western blotting method; assay type: ADME, cell-based; conditions: hcc827, 72 h; how it was run: as §3
[24] = target: Hepatocyte growth factor receptor (Homo sapiens) (UniProt P08581); assay: Inhibition of MET in gefitinib resistant human HCC827 cells assessed as decrease in MAPK44/42 phosphorylation at Thr202/Tyr204 at 0.05 to 0.1 uM after 72 hrs by Western blotting method; how it was run: as §3
[25] = target: Hepatocyte growth factor receptor (Homo sapiens) (UniProt P08581); assay: Inhibition of MET in gefitinib resistant human HCC827 cells assessed as decrease in AKT phosphorylation at Ser473 at 0.05 to 0.1 uM after 72 hrs by Western blotting method; how it was run: as §3
[26] = organism: Homo sapiens; assay: Inhibition of MET/SMO V404M mutant in gefitinib resistant human HCC827 cells assessed as decrease in vimentin expression at 0.05 to 0.1 uM after 72 hrs by Western blotting method
[27] = test system: HCC827; assay: Antitumor activity against gefitinib resistant human HCC827 cells xenografted in balb/c athymic nu/nu mouse assessed as decrease in tumor size at 15 mg/kg/day, po in presence of gefitinib; assay type: functional, organism-based; how it was run: as §5
[28] = test system: HCC827; assay: Antitumor activity against gefitinib resistant human HCC827 cells xenografted in balb/c athymic nu/nu mouse assessed as decrease in tumor size at 15 mg/kg/day, po in presence of gefitinib

Sequence of Protein smoothened (Homo sapiens, UniProt Q99835, V404M) (Q99835 28-787 V404M limits assumed): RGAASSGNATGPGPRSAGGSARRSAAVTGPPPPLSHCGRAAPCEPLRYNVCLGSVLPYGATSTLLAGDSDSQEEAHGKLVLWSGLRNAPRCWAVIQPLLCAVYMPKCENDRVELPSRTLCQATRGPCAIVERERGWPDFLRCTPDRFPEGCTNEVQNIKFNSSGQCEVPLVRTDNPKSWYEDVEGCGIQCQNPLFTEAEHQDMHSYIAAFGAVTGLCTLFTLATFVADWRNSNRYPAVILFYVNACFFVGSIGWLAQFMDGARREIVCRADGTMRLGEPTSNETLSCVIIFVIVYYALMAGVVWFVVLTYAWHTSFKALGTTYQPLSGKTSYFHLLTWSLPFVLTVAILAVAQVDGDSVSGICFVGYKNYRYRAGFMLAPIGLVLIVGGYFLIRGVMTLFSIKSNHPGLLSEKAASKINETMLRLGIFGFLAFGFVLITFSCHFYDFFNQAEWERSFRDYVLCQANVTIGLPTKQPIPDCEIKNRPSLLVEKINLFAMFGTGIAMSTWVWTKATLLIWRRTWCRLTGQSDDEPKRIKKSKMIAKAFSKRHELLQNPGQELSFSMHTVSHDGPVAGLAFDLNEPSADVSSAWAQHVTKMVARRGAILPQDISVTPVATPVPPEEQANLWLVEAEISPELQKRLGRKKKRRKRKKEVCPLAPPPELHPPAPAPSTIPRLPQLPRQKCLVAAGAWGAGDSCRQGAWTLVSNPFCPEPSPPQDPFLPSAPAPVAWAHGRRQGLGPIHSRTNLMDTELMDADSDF
Sequence of Hepatocyte growth factor receptor (Homo sapiens) (P08581 whole entry): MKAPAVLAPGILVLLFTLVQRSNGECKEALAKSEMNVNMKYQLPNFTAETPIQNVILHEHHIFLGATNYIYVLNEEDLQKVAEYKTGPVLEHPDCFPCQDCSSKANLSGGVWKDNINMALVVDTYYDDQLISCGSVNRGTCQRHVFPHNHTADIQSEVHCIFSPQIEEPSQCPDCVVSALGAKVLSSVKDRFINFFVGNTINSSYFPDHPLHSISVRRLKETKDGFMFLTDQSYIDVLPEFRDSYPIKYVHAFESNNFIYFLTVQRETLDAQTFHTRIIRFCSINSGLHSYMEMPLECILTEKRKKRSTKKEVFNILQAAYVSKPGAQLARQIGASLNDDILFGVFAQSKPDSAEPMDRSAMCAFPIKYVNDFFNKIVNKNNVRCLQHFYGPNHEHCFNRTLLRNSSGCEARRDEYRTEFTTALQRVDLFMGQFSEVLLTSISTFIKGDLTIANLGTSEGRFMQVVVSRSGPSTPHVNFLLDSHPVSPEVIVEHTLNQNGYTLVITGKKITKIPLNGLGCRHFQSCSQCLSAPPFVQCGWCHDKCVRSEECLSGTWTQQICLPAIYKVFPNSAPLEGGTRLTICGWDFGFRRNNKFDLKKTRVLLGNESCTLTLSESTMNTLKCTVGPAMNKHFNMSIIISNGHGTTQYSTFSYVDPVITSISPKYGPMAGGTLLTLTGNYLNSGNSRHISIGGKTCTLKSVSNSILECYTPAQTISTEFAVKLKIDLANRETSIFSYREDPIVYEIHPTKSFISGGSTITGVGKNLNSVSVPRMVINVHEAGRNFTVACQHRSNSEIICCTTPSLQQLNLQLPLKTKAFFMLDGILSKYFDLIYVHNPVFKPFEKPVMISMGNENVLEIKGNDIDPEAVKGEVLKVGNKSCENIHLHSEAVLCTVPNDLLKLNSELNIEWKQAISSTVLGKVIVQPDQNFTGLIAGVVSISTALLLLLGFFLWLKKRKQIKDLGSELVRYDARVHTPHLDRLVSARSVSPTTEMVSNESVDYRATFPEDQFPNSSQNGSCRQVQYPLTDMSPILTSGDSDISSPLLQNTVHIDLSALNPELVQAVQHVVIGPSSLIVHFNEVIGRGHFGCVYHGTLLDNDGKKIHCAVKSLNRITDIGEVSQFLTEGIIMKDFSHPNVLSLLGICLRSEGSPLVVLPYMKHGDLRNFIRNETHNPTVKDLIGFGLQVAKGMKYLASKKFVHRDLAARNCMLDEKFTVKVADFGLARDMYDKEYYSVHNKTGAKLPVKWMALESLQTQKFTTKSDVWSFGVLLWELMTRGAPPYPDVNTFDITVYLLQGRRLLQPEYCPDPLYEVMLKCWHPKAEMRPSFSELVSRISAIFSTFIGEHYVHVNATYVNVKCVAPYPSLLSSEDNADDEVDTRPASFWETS
Sequence of Protein smoothened (Homo sapiens), Q99835 [V404M] (Q99835 whole entry V404M): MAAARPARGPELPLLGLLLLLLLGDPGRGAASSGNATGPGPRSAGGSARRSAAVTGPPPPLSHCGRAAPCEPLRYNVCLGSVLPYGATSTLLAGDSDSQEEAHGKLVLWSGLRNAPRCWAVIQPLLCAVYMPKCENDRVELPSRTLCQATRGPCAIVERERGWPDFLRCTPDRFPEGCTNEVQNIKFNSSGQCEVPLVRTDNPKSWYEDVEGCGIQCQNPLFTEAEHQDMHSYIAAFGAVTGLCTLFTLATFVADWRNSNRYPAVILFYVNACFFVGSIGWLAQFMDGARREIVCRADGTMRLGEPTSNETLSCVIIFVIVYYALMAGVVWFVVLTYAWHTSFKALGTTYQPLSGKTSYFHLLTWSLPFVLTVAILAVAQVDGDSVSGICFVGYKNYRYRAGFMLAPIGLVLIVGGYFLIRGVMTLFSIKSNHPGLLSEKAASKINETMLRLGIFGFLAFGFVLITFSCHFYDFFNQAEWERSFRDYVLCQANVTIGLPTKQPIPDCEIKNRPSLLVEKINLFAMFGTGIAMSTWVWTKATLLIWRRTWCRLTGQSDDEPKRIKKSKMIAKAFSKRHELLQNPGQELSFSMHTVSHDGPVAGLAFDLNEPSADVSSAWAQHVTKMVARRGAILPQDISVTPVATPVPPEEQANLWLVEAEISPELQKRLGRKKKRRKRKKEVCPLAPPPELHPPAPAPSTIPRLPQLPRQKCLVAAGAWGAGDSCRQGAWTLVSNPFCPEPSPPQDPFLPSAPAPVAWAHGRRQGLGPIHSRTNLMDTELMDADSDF
Sequence of Protein smoothened (Homo sapiens, UniProt Q99835) (Q99835 whole entry): as the sequence (Q99835 whole entry V404M) above, with M404V counted along it

| SMILES | Ki [1] [nM] | inhibition [2] [%] | inhibition [3] [%] | inhibition [4] | inhibition [5] | inhibition [6] | also measured |
| --- | --- | --- | --- | --- | --- | --- | --- |
| COc1cc2c(Oc3ccc(NC(=O)C4(C(=O)Nc5ccc(F)cc5)CC4)cc3F)ccnc2cc1OCCCN1CCOCC1 [FORETINIB] | 66.8 | 25 to 50 | 10 to 100 | inactive | Dose-dependent effect |  | Ki [7]: 59.7 nM; Activity [8]: Dose-dependent effect; IC50 [8]: 500 nM; Activity [9]: Active; Activity [10]: Active; Activity [11]: Non-Toxic; Activity [12]: Non-Toxic; Activity [13]: Active; Activity [14]: Active; Activity [15]: Active |
| CC(C)(O)CC(=O)NCCn1ccc2ncnc(Nc3ccc(Oc4cccc(C(F)(F)F)c4)c(Cl)c3)c21 |  |  |  |  |  | inactive |  |
| CSc1cccc(Nc2ncc3cc(-c4c(Cl)cccc4Cl)c(=O)n(C)c3n2)c1 | 46.2 | 25 to 50 | 10 to 100 | inactive | Dose-dependent effect |  |  |
| O=C(CCCCCC(=O)N/N=C/c1cc2c(cc1[N+](=O)[O-])OCO2)N/N=C/c1cc2c(cc1[N+](=O)[O-])OCO2 |  |  |  |  |  | inactive |  |
| CCN1CCN(c2ccc(Nc3cc(N(C)C(=O)Nc4c(Cl)c(OC)cc(OC)c4Cl)ncn3)cc2)CC1 [INFIGRATINIB] | 46.5 | 25 to 50 | 10 to 100 | inactive | Dose-dependent effect |  |  |
| COc1cc2ncnc(Oc3cccc(NC(=O)Nc4cc(C(C)(C)C(F)(F)F)on4)c3)c2cc1OC [CEP-32496] | 188 | 25 to 50 | 10 to 100 | inactive | Dose-dependent effect |  |  |

More lines, main results first:

| Ki [1] [nM] | inhibition [2] [%] | inhibition [3] [%] | inhibition [4] | inhibition [5] | inhibition [6] | SMILES | also measured |
| --- | --- | --- | --- | --- | --- | --- | --- |
| 50.4 | 25 to 50 | 10 to 100 | inactive | Dose-dependent effect |  | Cc1ccc(NC(=O)CN2C(=O)/C(=N/NC(=O)c3cc(Br)ccc3O)c3ccccc32)cc1 |  |
|  |  |  |  |  | inactive | Cc1cccc(C(=O)Nc2ccc(C(=O)NNC3C(=O)Nc4ccccc43)cc2)c1 (stereo not given) |  |
| 87.6 | 25 to 50 | 10 to 100 | inactive | Dose-dependent effect |  | Cc1ccc(F)c(NC(=O)Nc2ccc(-c3cccc4[nH]nc(N)c34)cc2)c1 [LINIFANIB] |  |
| 53.1 | 25 to 50 | 10 to 100 | inactive | Dose-dependent effect |  | Cn1cnc(-c2cc3nccc(Oc4ccc(NC(=S)NC(=O)Cc5ccccc5)cc4F)c3s2)c1 | Ki [7]: 41.7 nM; Activity [8]: Dose-dependent effect; IC50 [8]: 80 nM; Activity [16]: 62%; Activity [17]: 84%; concentration at 5 h [18]: 800 nM; Activity [19]: Active; inhibition [20]: Active; Activity [21]: Active; Activity [22]: Non-Toxic; Activity [23]: Non-Toxic; inhibition [24]: Active; inhibition [25]: Active; inhibition [26]: Active; Activity [27]: Active; Activity [28]: Active |
|  |  |  |  |  | inactive | CCOc1ccn(-c2ccc(F)cc2)c(=O)c1C(=O)Nc1ccc(Oc2ccnc(N)c2Cl)c(F)c1 |  |
| 168 | 25 to 50 | 10 to 100 | inactive | Dose-dependent effect |  | O=C(NNC(=O)c1ccc([N+](=O)[O-])cc1)C(=O)c1c[nH]c2ccccc12 |  |
